Results of several laboratories.
Protocols differ between the studies behind these lines.
Target: Mitogen-activated protein kinase kinase kinase 4 (MAP3K4, Homo sapiens, UniProt Q9Y6R4)

The inhibition of `CO[C@@H]1[C@H](N(C)C(=O)c2ccccc2)C[C@H]2O[C@]1(C)n1c3ccccc3c3c4c(c5c6ccccc6n2c5c31)C(=O)NC4` is reported as 4% (enzyme activity; inhibitor; 1 µM).
With `CCCCC(=O)Nc1ccc(-c2ccc3ncn(CCC)c(=O)c3c2)cn1` the remaining binding was 76% (binding; competition with immobilised ligand; 0.5 µM).
`C[C@H]1CC[C@H](n2c3cnccc3c3cnc(Nc4ccc5c(n4)CCN(C(=O)CO)C5)nc32)CC1` has a remaining binding of 100% (binding; competition with immobilised ligand; 1 µM).
With `CC#CC(=O)N1CCC[C@H]1c1nc(-c2ccc(C(=O)Nc3ccccn3)cc2)c2c(N)nccn12` the inhibition was 19% (enzyme activity; inhibitor; 1 µM).
The remaining binding of `Cc1ccc(NC(=O)c2ccnc(C(F)(F)F)c2)cc1-c1cc(OCCO)nc(N2CCOCC2)c1` is reported as 90% (binding; competition with immobilised ligand; 1 µM).
With `N#Cc1ccc(NC(=O)Nc2ccccc2)cc1` the remaining binding was 77% (cell-free assay; competition with immobilised ligand; 25 µM).
`C1=C/COCc2cc(ccc2OCCN2CCCC2)Nc2nccc(n2)-c2cccc(c2)COC/1` gave a remaining binding of 100% (binding; 0.1 µM).
`C#Cc1cnc(Nc2ccnc(CO)c2)nc1Nc1ccccc1S(C)(=O)=NC#N` (centres unmarked) gave a remaining signal of 86% (cell-free assay; 1 µM).
